Source: article PMC11293135 (Journal of Nanobiotechnology, 2024)
Counter-ions that a name gives are not always drawn.

Legend:
4T1 cells = test: In vitro cytotoxicity, CCK-8 assay; type: cell-based, murine; conditions: concentrations up to 50 μM, three days
Procedure, shortened: (§1)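 4T1 and HC11 cells were grown in RPMI-1640 with 10% FBS at 37 °C and 5% CO2. Cells were exposed to the azido-sugar test compound at 0–50 μM for 3 days. Viability was read by CCK-8.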

HC11 cells = test: In vitro cytotoxicity, CCK-8 assay; type: cell-based, mouse; conditions: concentrations up to 50 μM, three days
Procedure, shortened: as §1

4T1 tumor-bearing mice [1] = test: Treatment-related toxicity; type: in vivo, BALB/c mice; conditions: 5 mg/kg
Procedure, shortened: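 Female BALB/c mice bearing ~150 mm3 s.c. 4T1 tumors were split into 5 groups (n = 5). Click groups were pretreated with azido-sugar 40 mg/kg i.p. daily for 3 days; others received PBS. Treatments at 5 mg/kg i.v. were given every 7 days. Body weight was recorded every 2 days for 14 days. Major organs were fixed in 4% paraformaldehyde, paraffin-embedded, and H&E stained.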

DCs from TDLNs = test: DC maturation in TDLNs by flow cytometry; type: in vivo, BALB/c mice; conditions: mean ± SD, n = 5
Procedure, shortened: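 Female BALB/c mice (5–6 weeks) received 1.0 × 10^6 4T1 cells s.c. in the flank. Once tumors reached ~150 mm3, click groups got azido-sugar 40 mg/kg i.p. daily for 3 days and others got PBS. All groups then received 5 mg/kg i.v. every 7 days (n = 5). TDLNs were digested with collagenase IV (37 °C, 1 h) and strained at 70 μm. Mature DCs were gated CD40+CD80+MHC II+CCR7+. Mean ± SD reported.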

PD-L1 = conditions: DOX treatment; ref [41], [42]; cited from earlier work
4T1 tumor-bearing mice [2] = test: In vivo MR-T1 mapping imaging; design: species or system BALB/c mice; conditions: by 3 h post-injection, 1 mg/kg i.v., n = 3
Procedure, shortened: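 4T1 flank tumors were raised in female BALB/c mice (1.0 × 10^6 cells s.c.), n = 3 per group. The click group received azido-sugar 40 mg/kg i.p. once daily for 3 days; the other groups received PBS. Mice were then injected i.v. with 150 μL (1 mg/kg) of Gd probe or Gd-DOTA. T1 mapping was done before injection and at 1, 2, 3 and 4 h, and tumor 1/T1 values were quantified.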

Structure (SMILES): CC(=O)OC[C@H]1OC(OC(C)=O)[C@@H](NC(=O)CN=[N+]=[N-])[C@@H](OC(C)=O)[C@@H]1OC(C)=O (stereo partly shown) [Ac4ManNAz, tetraacetyl-N-azidoacetylmannosamine]
- Cytotoxicity to 4T1 cells (4T1 cells): no significant harm
- Cytotoxicity to HC11 cells (HC11 cells): no significant harm

Structure (SMILES): COc1cccc2c1C(=O)c1c(O)c3c(c(O)c1C2=O)C[C@@](O)(C(=O)CO)C[C@@H]3O[C@H]1C[C@H](N)[C@H](O)[C@H](C)O1 [DOX, Doxorubicin hydrochloride]
- Body weight change (4T1 tumor-bearing mice [1]; measured every two days for 14 days, n = 5): severe weight loss
- H&E analyses on major organs compared to PBS-treated mice (4T1 tumor-bearing mice [1]; end of antitumor study): substantial damage
- MHC-II expression in TDLNs (DCs from TDLNs): 45.04 ± 1.85%
- PD-L1 expression of 4T1 cells (PD-L1): elevation in PD-L1 expression

Structure (SMILES): O=C([O-])CN1CCN(CC(=O)[O-])CCN(CC(=O)[O-])CCN(CC(=O)[O-])CC1.[Gd+3] [Gd-DOTA]
- Tumor MR signal (4T1 tumor-bearing mice [2]): returned to baseline levels
